Assay results taken from ChEMBL document CHEMBL1145471, “Small molecule regulators of autophagy identified by an image-based high-throughput screen” (Proc Natl Acad Sci U S A, 2007).

Experiments:
Assay type in all cases: functional
H4 [1] = test: Increase in light chain 3-GFP+ autophagosome vesicle number per cell in human H4 cells at 8.9 uM after 24 hrs by high throughput fluorescence microscopy relative to control
Outline: (§1)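 H4 cells stably expressing LC3-GFP, grown in DMEM with 10% FBS, penicillin/streptomycin and 2 mM L-glutamine at 37°C, 5% CO2. Cells were seeded in 96-well plates and exposed to library compounds at 3–12 μM for 24 h, then fixed in 4% paraformaldehyde and stained with 3 μg/ml DAPI. LC3-GFP spot number, size and intensity were measured by high-throughput fluorescence microscopy and expressed relative to DMSO. Triplicates, mean ± SD.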

H4 [2] = test: Increase in light chain 3-GFP+ autophagosome vesicle area per cell in human H4 cells at 8.9 uM after 24 hrs by high throughput fluorescence microscopy relative to control
Outline: (§2)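 H4 cells stably expressing LC3-GFP, seeded in 96-well plates and exposed to compound for 24 h; screening concentrations were 3–12 μM, with rapamycin 0.22 μM and bafilomycin A1 0.40 μM. Cells fixed in 4% paraformaldehyde and stained with 3 μg/ml DAPI. Number, size and intensity of LC3-GFP spots measured by high-throughput fluorescence microscopy and expressed as percent of DMSO-treated wells. Rapamycin was the positive control. Triplicate wells, mean ± SD; experiments repeated three times.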

H4 [3] = test: Increase in light chain 3-GFP+ autophagosome vesicle intensity per cell in human H4 cells at 8.9 uM after 24 hrs by high throughput fluorescence microscopy relative to control
Outline: (§3)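 H4 cells stably expressing LC3-GFP were grown in DMEM with 10% FBS and 2 mM L-glutamine at 37°C, 5% CO2. They were exposed to each compound for 24 h, with DMSO as negative and rapamycin as positive control. Cells were then fixed in 4% paraformaldehyde and stained with 3 μg/ml DAPI. High-throughput fluorescence imaging scored LC3-GFP spot number, size and intensity, expressed relative to DMSO. Mean ± SD of triplicates; experiments repeated three times.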

H4 [4] = test: Induction of light chain 3-GFP level in human H4 cells at 8.9 uM after 24 hrs by high throughput fluorescence microscopy relative to control; outline: as §1
H4 [5] = test: Increase in light chain 3-GFP+ autophagosome vesicle area per cell in human H4 cells at 11.3 uM after 24 hrs by high throughput fluorescence microscopy relative to control
Outline: (§4)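 H4 cells stably expressing LC3-GFP, seeded in 96-well plates and exposed to compound for 24 h; fixed in 4% paraformaldehyde, nuclei stained with 3 μg/ml DAPI. Automated fluorescence microscopy scored number, size and intensity of LC3-GFP spots; values expressed relative to DMSO-treated wells, rapamycin positive control. Triplicate wells, mean ± SD; experiments repeated three times.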

H4 [6] = test: Increase in light chain 3-GFP+ autophagosome vesicle number per cell in human H4 cells at 7.4 uM after 24 hrs by high throughput fluorescence microscopy relative to control
Outline: (§5)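 H4 cells stably expressing LC3-GFP, kept in DMEM/10% FBS at 37°C, 5% CO2, were seeded in 96-well plates and exposed to compound for 24 h. Cells were then fixed in 4% paraformaldehyde and stained with 3 μg/ml DAPI. Automated fluorescence microscopy scored the number, size and intensity of LC3-GFP spots. Values are percent of DMSO wells, in triplicate, mean ± SD. Rapamycin served as positive control.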

H4 [7] = test: Increase in light chain 3-GFP+ autophagosome vesicle intensity per cell in human H4 cells at 11.3 uM after 24 hrs by high throughput fluorescence microscopy relative to control; outline: as §4
H4 [8] = test: Induction of light chain 3-GFP level in human H4 cells at 7.4 uM after 24 hrs by high throughput fluorescence microscopy relative to control; outline: as §5
H4 [9] = test: Increase in light chain 3-GFP+ autophagosome vesicle number per cell in human H4 cells at 0.4 uM after 24 hrs by high throughput fluorescence microscopy relative to control; outline: as §4
H4 [10] = test: Increase in light chain 3-GFP+ autophagosome vesicle area per cell in human H4 cells at 0.4 uM after 24 hrs by high throughput fluorescence microscopy relative to control; outline: as §4
H4 [11] = test: Increase in light chain 3-GFP+ autophagosome vesicle intensity per cell in human H4 cells at 0.4 uM after 24 hrs by high throughput fluorescence microscopy relative to control; outline: as §4
H4 [12] = test: Induction of light chain 3-GFP level in human H4 cells at 0.4 uM after 24 hrs by high throughput fluorescence microscopy relative to control; outline: as §5
H4 [13] = test: Increase in light chain 3-GFP+ autophagosome vesicle number per cell in human H4 cells at 8.8 uM after 24 hrs by high throughput fluorescence microscopy relative to control; outline: as §1
H4 [14] = test: Increase in light chain 3-GFP+ autophagosome vesicle area per cell in human H4 cells at 8.8 uM after 24 hrs by high throughput fluorescence microscopy relative to control; outline: as §2
H4 [15] = test: Increase in light chain 3-GFP+ autophagosome vesicle intensity per cell in human H4 cells at 8.8 uM after 24 hrs by high throughput fluorescence microscopy relative to control; outline: as §3
H4 [16] = test: Effect on FYVE-RFP+ vesicle intensity per cell in human H4 cells after 2 hrs relative to control; design: concentration or dose not given beside the values
Outline: (§6)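 H4 cells stably expressing FYVE-RFP (H4-FYVE), grown in DMEM with 10% FBS, penicillin/streptomycin and 2 mM L-glutamine at 37°C, 5% CO2, seeded in 96-well plates and exposed to compound. Fixed in 4% paraformaldehyde, nuclei stained with 3 μg/ml DAPI, FYVE-RFP+ vesicles quantified by high-throughput fluorescence microscopy against DMSO control. Triplicate wells, mean ± SD.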

H4 [17] = test: Effect on FYVE-RFP+ vesicle intensity per cell in human H4 cells after 4 hrs relative to control; design: concentration or dose not given beside the values; outline: as §6
H4 [18] = test: Effect on FYVE-RFP+ vesicle intensity per cell in human H4 cells after 8 hrs relative to control; design: concentration or dose not given beside the values; outline: as §6
H4 [19] = test: Increase in long-lived protein degradation in human H4 cells after 1 hr relative to control; design: concentration or dose not given beside the values
H4 [20] = test: Increase in long-lived protein degradation in human H4 cells after 2 hrs relative to control; design: concentration or dose not given beside the values
H4 [21] = test: Increase in long-lived protein degradation in human H4 cells after 4 hrs relative to control; design: concentration or dose not given beside the values
H4 [22] = test: Increase in long-lived protein degradation in human H4 cells after 24 hrs relative to control; design: concentration or dose not given beside the values
H4 [23] = test: Induction of light chain 3-GFP level in human H4 cells at 8.8 uM after 24 hrs by high throughput fluorescence microscopy relative to control; outline: as §1
H4 [24] = test: Increase in light chain 3-GFP+ autophagosome vesicle number per cell in human H4 cells at 12.7 uM after 24 hrs by high throughput fluorescence microscopy relative to control; outline: as §3
H4 [25] = test: Increase in light chain 3-GFP+ autophagosome vesicle area per cell in human H4 cells at 12.7 uM after 24 hrs by high throughput fluorescence microscopy relative to control
H4 [26] = test: Increase in light chain 3-GFP+ autophagosome vesicle intensity per cell in human H4 cells at 12.7 uM after 24 hrs by high throughput fluorescence microscopy relative to control
H4 [27] = test: Induction of light chain 3-GFP level in human H4 cells at 12.7 uM after 24 hrs by high throughput fluorescence microscopy relative to control; outline: as §1

Structure (SMILES): C[C@H]([C@H](C)N1CC(=O)NC(=O)C1)N1CC(=O)NC(=O)C1
- Activity (H4 [1]): 339.59%
- Activity (H4 [2]): 402.47%
- Activity (H4 [3]): 483.18%
- Activity (H4 [4]): 45.03%

Structure (SMILES): C[C@@]1(CO)[C@H](O)CC[C@@]2(C)[C@H]1CC[C@H]1C[C@@H]3C[C@@]12CC[C@]3(O)CO [APHIDICOLIN]
- Activity (H4 [5]): 275.5%
- Activity (H4 [6]): 216.53%
- Activity (H4 [7]): 350.13%
- Activity (H4 [8]): 73.06%

Structure (SMILES): CO/C1=C\C(C)=C\[C@@H](C)[C@@H](O)[C@@H](C)C/C(C)=C/C=C/[C@H](OC)[C@@H]([C@@H](C)[C@@H](O)[C@H](C)[C@@]2(O)C[C@@H](O)[C@H](C)[C@@H](C(C)C)O2)OC1=O [BAFILOMYCIN A1]
- Activity (H4 [9]): 691.15%
- Activity (H4 [10]): 1608.62%
- Activity (H4 [11]): 4027.54%
- Activity (H4 [12]): 71.96%

Structure (SMILES): O=C(/C=C/c1ccc(O)c(O)c1)OCCc1ccccc1 [CAFFEIC ACID PHENETHYL ESTER]
- Activity (H4 [13]): 147.15%
- Activity (H4 [14]): 160.43%
- Activity (H4 [15]): 150.18%
- Activity (H4 [16]): 86.89%
- Activity (H4 [17]): 71.17%
- Activity (H4 [18]): 69.14%
- Activity (H4 [19]): 122.08%
- Activity (H4 [20]): 128.4%
- Activity (H4 [21]): 120.18%
- Activity (H4 [22]): 106.53%
- Activity (H4 [23]): 146.2%

Structure (SMILES): C[C@@]12C(=O)OC(=O)[C@]1(C)[C@H]1CC[C@@H]2O1 [CANTHARIDIN]
- Activity (H4 [24]): 259.49%
- Activity (H4 [25]): 332.84%
- Activity (H4 [26]): 463.81%
- Activity (H4 [27]): 24.47%
